From paper PMC9115729 (Bioorganic & medicinal chemistry, 2020)

Legend:
[1] = biological target: T1, human kidney-type glutaminase (hKGA124-669) (Homo sapiens, UniProt O94925); experiment: in vitro GLS assay with L-[3H]-glutamine as substrate; type: biochemical; conditions: for GLS inhibitory potency in words: comparison with compounds 8 and 3a
T1 sequence (O94925 124-669): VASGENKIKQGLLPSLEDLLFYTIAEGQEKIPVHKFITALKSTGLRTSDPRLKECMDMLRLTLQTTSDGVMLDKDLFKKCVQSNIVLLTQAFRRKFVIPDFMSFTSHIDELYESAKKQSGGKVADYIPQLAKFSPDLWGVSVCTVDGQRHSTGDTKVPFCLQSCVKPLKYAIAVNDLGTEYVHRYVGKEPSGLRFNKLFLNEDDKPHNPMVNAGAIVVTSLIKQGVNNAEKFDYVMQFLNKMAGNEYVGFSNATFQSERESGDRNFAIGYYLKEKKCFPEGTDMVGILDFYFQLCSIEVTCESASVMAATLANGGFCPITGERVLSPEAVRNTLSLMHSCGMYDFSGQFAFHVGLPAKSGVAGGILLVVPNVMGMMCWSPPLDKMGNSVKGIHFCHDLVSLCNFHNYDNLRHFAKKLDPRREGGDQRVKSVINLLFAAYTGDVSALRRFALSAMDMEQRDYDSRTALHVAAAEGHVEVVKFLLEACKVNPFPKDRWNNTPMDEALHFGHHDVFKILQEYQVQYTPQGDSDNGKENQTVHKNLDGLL

[2] = system: GLS; conditions: read-out: GLS inhibition IC50; literature value; cited from earlier work
[3] = Aqueous solubility by the shake flask method; type: physicochemical; conditions: PBS buffer, 37 °C, pH 7.4, aqueous buffer, thermodynamic from solid
Procedure, shortened: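 Test compound added to PBS (pH 7.4) at 5 mg/mL and shaken at 1000 rpm for 24 h at 37 °C to reach saturation. The solution was then passed through a 0.45 μm PTFE filter and the filtrate diluted. Concentration was quantified by UHPLC–Orbitrap MS on a C18 column (35 °C) with a 0.1% formic acid water/acetonitrile gradient, against a 5-10000 nM calibration curve.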

[4] = type: physicochemical; conditions: final concentrations of 1-10 μM

SMILES | GLS inhibitory potency in words [1] | other results
O=C(Cc1ccccc1)Nc1nnc(CSCc2nnc(NC(=O)Cc3ccccc3)s2)s1 [Compound 2b, N,N’-(5,5’-Thiobis(methylene)bis(1,3,4-thiadiazole-5,2-diyl))bis(2-phenylacetamide), reference compound] | negligible activity | GLS inhibitory activity ([1]; at concentrations up to 100 μM): no inhibitory activity; IC50 [2]: > 20 µM
Nc1nnc(SCCc2ccc(NC(=O)Cc3ccccc3)nn2)s1 [Compound 24, N-(6-(2-(5-Amino-1,3,4-thiadiazol-2-ylthio)ethyl)pyridazin-3-yl)-2-phenylacetamide] | comparable | 
O=C(Cc1ccccc1)Nc1ccc(CCSc2nnc(NC(=O)Cc3ccccc3)s2)nn1 [Compound 25, 2-Phenyl-N-(6-(2-(5-(2-phenylacetamido)-1,3,4-thiadiazol-2-ylthio)ethyl)pyridazin-3-yl)acetamide] | comparable | solubility at 24 h [3]: < 1 µM
O=C(Cc1ccccc1)Nc1nnc(CCSc2nnc(NC(=O)Cc3ccccc3)s2)s1 [Compound 3a, 2-Phenyl-N-(5-(2-(5-(2-phenylacetamido)-1,3,4-thiadiazol-2-yl)ethylthio)-1,3,4-thiadiazol-2-yl)acetamide] |  | behaviour on addition of stock solution to cell culture media [4]: precipitation
O=C(Cc1ccccc1)Nc1ccc(SCCc2nnc(NC(=O)Cc3ccccc3)s2)nn1 [Compound 19, 2-Phenyl-N-(6-(2-(5-(2-phenylacetamido)-1,3,4-thiadiazol-2-yl)ethylthio)pyridazin-3-yl)acetamide] | substantially weaker potency | 
Nc1nnc(CCSc2ccc(NC(=O)Cc3ccccc3)nn2)s1 [Compound 18, N-(6-(2-(5-Amino-1,3,4-thiadiazol-2-yl)ethylthio)pyridazin-3-yl)-2-phenylacetamide] | substantially weaker potency | 
